Measurements taken from ChEMBL document CHEMBL4428080, “Discovery and Pharmacological Characterization of Novel Quinazoline-Based PI3K Delta-Selective Inhibitors” (ACS Med Chem Lett, 2016).
In brackets after ≈: the same amount, converted by molar mass.

Columns and labels:
[1] = Octanol/water partition coefficient, log P of the compound by high-throughput assay; format: physicochemical
[2] = Equilibrium solubility of the compound at pH 6.8 by high-throughput assay; format: physicochemical; details: buffer
In short: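 High-throughput equilibrium solubility determination at pH 6.8, reported in mM.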

[3] = Volume of distribution at steady state in Sprague-Dawley rat at 1 mg/kg, iv by HPLC method; format: ADME, organism-based; details: in vivo, read-out: Vdss
[4] = Dose normalized AUC in Sprague-Dawley rat at 1 mg/kg, iv by HPLC method; format: ADME, organism-based; details: in vivo
[5] = Dose normalized AUC in Sprague-Dawley rat at 3 mg/kg, po by HPLC method; format: ADME, organism-based; details: in vivo
[6] = Oral bioavailability in Sprague-Dawley rat at 3 mg/kg by HPLC method; format: ADME, organism-based; details: in vivo
In short: (§1)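 Oral PK in Sprague Dawley rats at 3 or 30 mg/kg and in dogs at 0.3 mg/kg. Dose-normalized parameters are scaled to 1 mg·kg^-1.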

[7] = Dose normalized Cmax in Sprague-Dawley rat at 3 mg/kg, po by HPLC method; format: ADME, organism-based; details: in vivo; in short: as §1
[8] = Tmax in Sprague-Dawley rat at 3 mg/kg, po by HPLC method; format: ADME, organism-based; details: in vivo; in short: as §1
[9] = Dose normalized AUC in Sprague-Dawley rat at 30 mg/kg, po by HPLC method; format: ADME, organism-based; details: in vivo; in short: as §1
[10] = Oral bioavailability in Sprague-Dawley rat at 30 mg/kg by HPLC method; format: ADME, organism-based; details: in vivo; in short: as §1
[11] = Dose normalized Cmax in Sprague-Dawley rat at 30 mg/kg, po by HPLC method; format: ADME, organism-based; details: in vivo; in short: as §1
[12] = Tmax in Sprague-Dawley rat at 30 mg/kg, po by HPLC method; format: ADME, organism-based; details: in vivo; in short: as §1
[13] = Volume of distribution at steady state in Beagle dog at 0.1 mg/kg, iv by HPLC method; format: ADME, organism-based, Canis lupus familiaris; details: in vivo, read-out: Vdss
[14] = Dose normalized AUC in Beagle dog at 0.1 mg/kg, iv by HPLC method; format: ADME, organism-based, Canis lupus familiaris; details: in vivo
[15] = Dose normalized AUC in Beagle dog at 0.3 mg/kg, po by HPLC method; format: ADME, organism-based, Canis lupus familiaris; details: in vivo; in short: as §1
[16] = Oral bioavailability in Beagle dog at 0.3 mg/kg by HPLC method; format: ADME, organism-based, Canis lupus familiaris; details: in vivo; in short: as §1
[17] = Dose normalized Cmax in Beagle dog at 0.3 mg/kg, po by HPLC method; format: ADME, organism-based, Canis lupus familiaris; details: in vivo; in short: as §1
[18] = Tmax in Beagle dog at 0.3 mg/kg, po by HPLC method; format: ADME, organism-based, Canis lupus familiaris; details: in vivo; in short: as §1
[19] = Drug uptake in Lewis rat blood at 30 mg/kg, po administered as single dose by LC-MS analysis; format: ADME, organism-based; details: in vivo, read-out: Drug uptake
In short: (§2)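 Lewis rats received a single oral dose of 30 mg/kg. Blood was collected at various time points and drug levels were determined.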

[20] = Tmax in Lewis rat blood at 30 mg/kg, po administered as single dose by LC-MS analysis; format: ADME, organism-based; details: whole blood; in short: as §2

## COc1ncc(-c2ccc3ncnc(-c4cccc(C(=O)N5CCN(C)CC5)c4)c3c2)cc1C#N
[1]
  logP: 1.9
[2]
  solubility thermodynamic: 420 µM (≈ 195 µg/mL)

## CC(=O)N1CCN(C(=O)c2cccc(-c3ncnc4ccc(-c5cnc6ccccc6c5)cc34)c2)CC1
[1]
  logP: 2.8
[2]
  solubility thermodynamic: 610 µM (≈ 297 µg/mL)

## CN1CCN(C(=O)c2cccc(-c3ncnc4ccc(-c5cnc6ccccc6c5)cc34)c2)CC1
[1]
  logP: 3.1
[2]
  solubility thermodynamic: > 1000 µM

## COc1ncc(-c2ccc3ncnc(-c4cccc(C(=O)N5CCN(C(C)=O)CC5)c4)c3c2)cc1C#N
[1]
  logP: 2.8
[2]
  solubility thermodynamic: 210 µM (≈ 103 µg/mL)
[3]
  Vd: 2 L/kg
[4]
  AUC/dose: 2315 nM·h
[5]
  AUC/dose: 500 nM·h
[6]
  bioavailability: 22%
[7]
  Cmax/dose: 48 nM
[8]
  Tmax: 3.5 h
[9]
  AUC/dose: 237 nM·h
[10]
  bioavailability: 10%
[11]
  Cmax/dose: 20 nM
[12]
  Tmax: 5.3 h
[13]
  Vd: 1 L/kg
[14]
  AUC/dose: 2798 nM·h
[15]
  AUC/dose: 1188 nM·h
[16]
  bioavailability: 42%
[17]
  Cmax/dose: 440 nM
[18]
  Tmax: 0.8 h
[19]
  concentration: 5000 nM
[20]
  Tmax: 2 h

## COc1ccc(-c2ccc3ncnc(-c4cccc(C(=O)N5CCN(C(C)=O)CC5)c4)c3c2)cc1OC
[1]
  logP: 1.9
[2]
  solubility thermodynamic: 800 µM (≈ 397 µg/mL)

## COc1ccc(-c2ccc3ncnc(-c4cccc(C(=O)N5CCN(C)CC5)c4)c3c2)cn1
[1]
  logP: 2.2
[2]
  solubility thermodynamic: > 1000 µM

## COc1ncc(-c2ccc3ncnc(-c4cccc(C(=O)N5CCN(C(C)=O)CC5)c4)c3c2)cc1C(F)(F)F
[1]
  logP: 3.1
[2]
  solubility thermodynamic: 380 µM (≈ 203 µg/mL)

## COc1ccc(-c2ccc3ncnc(-c4cncc(C(=O)N5CCN(C)CC5)c4)c3c2)cn1
[1]
  logP: 1.9
[2]
  solubility thermodynamic: > 1000 µM

## COc1ccc(-c2ccc3ncnc(-c4cccc(C(=O)N5CCN(C)CC5)c4)c3c2)cc1OC
[1]
  logP: 2.8
[2]
  solubility thermodynamic: 850 µM (≈ 398 µg/mL)

## COc1ncc(-c2ccc3ncnc(-c4cccc(C(=O)N5CCN(C)CC5)c4)c3c2)cc1C(F)(F)F
[1]
  logP: 3.9
[2]
  solubility thermodynamic: 850 µM (≈ 431 µg/mL)

## COc1ccc(-c2ccc3ncnc(N4CCC[C@H](C(=O)N5CCN(C)CC5)C4)c3c2)cn1
[2]
  solubility thermodynamic: > 1000 µM

## COc1ccc(-c2ccc3ncnc(-c4cccc(C(=O)N5CCN(C(C)=O)CC5)c4)c3c2)cn1
[1]
  logP: 2.7
[2]
  solubility thermodynamic: > 1000 µM
